In ChEMBL document CHEMBL1157214, “Anti-HIV agents 45(1) and antitumor agents 205.(2) two new sesquiterpenes, leitneridanins A and B, and the cytotoxic and anti-HIV principles from Leitneria floridana” (J Nat Prod, 2000):
≈ marks a conversion by molar mass, not a printed value. Blank lines part the entries; values can stand above or below the molecule they belong to.

Columns and labels:
KB = assay: Cytotoxicity against human KB cells after 3 days by SRB assay; type: functional; details: 72 h, read-out: ED50 (the source's name)
Procedure, shortened: (§1)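 Human tumour lines from the Lineberger Comprehensive Cancer Center (UNC-CH). Selected samples were then run over a dose range in triplicate for three days. Growth was read by SRB absorbance at 562 nm. ED50 is the concentration giving a 50% fall in absorbance versus untreated cells.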

A549 = assay: Cytotoxicity against human A549 cells after 3 days by SRB assay; type: functional; details: A549, 72 h, read-out: ED50 (the source's name); procedure, shortened: as §1
HCT-8 = assay: Cytotoxicity against human HCT8 cells after 3 days by SRB assay; type: functional; details: HCT-8, 72 h, read-out: ED50 (the source's name); procedure, shortened: as §1
CAKI-1 = assay: Cytotoxicity against human CAKI1 cells after 3 days by SRB assay; type: functional; details: CAKI-1, 72 h, read-out: ED50 (the source's name); procedure, shortened: as §1
MCF7 = assay: Cytotoxicity against human MCF7 cells after 3 days by SRB assay; type: functional; details: MCF7, 72 h, read-out: ED50 (the source's name); procedure, shortened: as §1
SK-MEL-2 = assay: Cytotoxicity against human SK-MEL-2 cells after 3 days by SRB assay; type: functional; details: for EC50: Homo sapiens, SK-MEL-2, 72 h, read-out: ED50 (the source's name)
[1] = tested on: Human immunodeficiency virus; assay: Inhibition of HIV replication in human H9 cells; type: functional, organism-based; details: Human immunodeficiency virus 1, H9
H9 = assay: Growth inhibition of human H9 cells; type: cell-based
[2] = Therapeutic index, ratio of IC50 for human H9 cells to EC50 for HIV; type: cell-based; details: read-out: Ratio IC50/EC50

- EC50 [1]: 0.256 µg/mL (≈ 1.02 µM)
Structure (SMILES): COc1cnc2ccc(=O)n3c4ccccc4c1c23
- EC50 (KB): 3.6 µg/mL (≈ 14.4 µM)
- EC50 (A549): 4.3 µg/mL (≈ 17.2 µM)
- EC50 (HCT-8): 3.6 µg/mL (≈ 14.4 µM)
- EC50 (CAKI-1): 3.6 µg/mL (≈ 14.4 µM)
- EC50 (MCF7): 13.5 µg/mL (≈ 53.9 µM)
- inhibition (INH) (SK-MEL-2): 46%
- EC50 (SK-MEL-2): > 20 µg/mL
- IC50 (H9): > 100 µg/mL
- selectivity ratio [2]: > 391

Structure (SMILES): CC[C@](C)(OC(C)=O)C(=O)O[C@H]1C(=O)O[C@@H]2C[C@H]3C(C)=CC(=O)[C@@H](O)[C@]3(C)[C@H]3[C@@H](O)[C@H](O)[C@@]4(C)OC[C@]32[C@@H]14 [QUASSIMARIN]
- EC50 (KB): 0.06 µg/mL (≈ 0.112 µM)
- EC50 (A549): 0.03 µg/mL (≈ 0.0559 µM)
- EC50 (HCT-8): 0.012 µg/mL (≈ 0.0224 µM)
- EC50 (CAKI-1): 0.05 µg/mL (≈ 0.0932 µM)
- EC50 (MCF7): 0.006 µg/mL (≈ 0.0112 µM)
- EC50 (SK-MEL-2): 0.05 µg/mL (≈ 0.0932 µM)

Structure (SMILES): COc1cc2nccc3c4ccccc4n(c1=O)c23 [5-METHOXYCANTHINONE]
- EC50 (KB): 2.9 µg/mL (≈ 11.6 µM)
- EC50 (A549): 3.1 µg/mL (≈ 12.4 µM)
- EC50 (HCT-8): 2.5 µg/mL (≈ 9.99 µM)
- EC50 (CAKI-1): 4.4 µg/mL (≈ 17.6 µM)
- EC50 (MCF7): 5 µg/mL (≈ 20 µM)
- EC50 (SK-MEL-2): 17 µg/mL (≈ 67.9 µM)

Structure (SMILES): CC[C@@H](C)C(=O)O[C@H]1C(=O)O[C@@H]2C[C@H]3C(C)=CC(=O)[C@@H](O)[C@]3(C)[C@H]3[C@@H](O)[C@H](O)[C@]4(C)OC[C@]32[C@@H]14 [SIMALIKALACTONE D]
- EC50 (KB): 0.018 µg/mL (≈ 0.0376 µM)
- EC50 (A549): 0.04 µg/mL (≈ 0.0836 µM)
- EC50 (HCT-8): 0.013 µg/mL (≈ 0.0272 µM)
- EC50 (CAKI-1): 0.26 µg/mL (≈ 0.543 µM)
- EC50 (MCF7): 0.014 µg/mL (≈ 0.0293 µM)
- EC50 (SK-MEL-2): 0.13 µg/mL (≈ 0.272 µM)
